Data as given in article PMC3241894 (ACS chemical biology, 2011).

What was measured:
[1] = test system: FKBP52 and Hsp90 binding interaction; assay: pure protein binding assay FKBP52 and Hsp90; parameters: species or system human; conditions: 100 nM Hsp90, 50 nM GST-FKBP52, 0–10 µM compound
[2] = test system: FKBP38 and Hsp90 binding interaction; assay: pure protein binding assay FKBP38 and Hsp90; parameters: species or system human; conditions: 100 nM Hsp90, 50 nM GST-FKBP38, 0–10 µM compound
[3] = test system: HeLa cells; assay: Hsp90 over-expression experiments, cell survival; type: cell-based; conditions: pCMV-Hsp90 vs pCMV control, compound 1 50 µM, 2 5 µM, 17-AAG 100 nM
Method in brief: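 HeLa cells (~30% confluent) were co-transfected by PolyFect with HSP90α and HSP90β plasmids (0.5 µg each) or empty pCMV (1 µg). Hsp90 overexpression was checked by Western blot. After 24 h, cells received DMSO (control), test compound (50 or 5 µM) or 17-AAG (100 nM), and survival was read by CCK-8. Three repeats, mean ± SEM.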

[4] = test system: Hsp70; assay: Hsp70 up-regulation in compound-treated cells; type: cell-based; conditions: HCT-116 cells, 24 hours
Method in brief: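 HCT-116 cells exposed for 24 h to test compound (0–25 µM), or to 17-AAG (0–200 nM) as reference Hsp90 inhibitor. Cells were then harvested and lysed, and lysates probed for Hsp70 by Western blot with GAPDH as loading control. Experiments were repeated three times, reported as mean ± SEM, and compared by unpaired t-test.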

C=CCNC1=C2C[C@@H](C)C[C@H](OC)[C@H](O)[C@@H](C)/C=C(\C)[C@H](OC(N)=O)[C@@H](OC)/C=C\C=C(/C)C(=O)NC(=CC1=O)C2=O [17-AAG, 17-(allylamino)-17-demethoxygeldanamycin]
inhibition of binding between Hsp90 and FKBP52 [1]: do not affect
inhibition of binding between Hsp90 and FKBP38 [2]: do not affect
cytotoxic effect on Hsp90 over-expressing cells relative to control cells [3]: also true
Hsp70 up-regulation over control [4]: 100%
